Screening results deposited in PubChem BioAssay by several laboratories.
A selection: hits, their analogues and other compounds. The true share with any hit is near 4.2%.
CTSL1 counter: Fasciola hepatica cathepsin L1 inhibitors, primary screen, counter-screen for PFM18AAP inhibitor project, biochemical, QFRET, fluorogenic peptide substrate; inhibition, % at 5.96 µM; recombinant F. hepatica cathepsin L1, Z-Leu-Arg-MCA fluorescence; hit rate 0.49% among 300,000;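 active means inhibition above the mean of all tested compounds plus 3 SD, set per screening campaign, cut at about 17% in these data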
SENP1 FRET inh: human SENP1 catalytic domain inhibitors, primary screen, biochemical, FRET, uHTS; AID 624204, 2012; hit rate 0.21% among 360,000; recombinant SENP1 catalytic domain, CyPet-SUMO1-YPet FRET cleavage; inhibition, % at 10 µM;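 active means inhibition at least 30% at 10 µM, raw YFP signal under a set limit, fluorescence ratio 0.5 to 1.5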
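System: Recombinant human SENP1 catalytic domain, His6-tagged | Incubation: Enzyme reaction for 50 min at room temperature, dark | Medium: Tris pH 8 with BME, BSA, NP40 and catalase | Also added: 25 nM SUMO1 FRET substrate | Compound: 10 µM single point, 0.5% DMSO | Measured by: FRET fluorescence in CFP and YFP emission channels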
HDAC3 inhib: HDAC3 deacetylase inhibitors, primary screen, biochemical, fluorescence, cell-free homogeneous; recombinant HDAC3, fluorogenic peptide/trypsin coupled; inhibition, % at 8.3 µM; hit rate 0.15% among 320,000; AID 2718, 2010; in the data active means inhibition above about 26%, passing the limit was not always enough
GAA850 FXN act: FXN promoter activators, primary screen, cell-based, luciferase luminescence, HEK293 lucGAA850; activation, % at 6 µM; HEK293 lucGAA850 FXN promoter luciferase reporter, 24 h; percent of 10 µM SAHA response; hit rate 0.56% among 360,000;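 active means activation above the average of all compounds screened plus 3 SD, cutoff fixed separately per campaign, cut at about 7.5% in these data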
M18AAP inhibitor: PfM18AAP inhibitors, malaria aminopeptidase, primary screen, biochemical, QFRET, recombinant enzyme; M18 aspartyl aminopeptidase (Plasmodium falciparum 3D7); H-Glu-NHMec fluorogenic cleavage; inhibition, % at 7.35 µM; hit rate 1.2% among 290,000; AID 1822, 2009;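 active means inhibition above the campaign mean inhibition over all tested compounds plus 3 SD, cut at about 28% in these data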
AHR activator: AHR activators, primary screen, cell-based, luminescence, luciferase reporter, human; Aryl hydrocarbon receptor (Homo sapiens), P35869; AHR-responsive luciferase reporter cells; activation, % at 5 µM; hit rate 2.5% among 320,000; AID 2796, 2010; in the data active means activation above about 47%
Target sequence (P35869 whole entry, looked up): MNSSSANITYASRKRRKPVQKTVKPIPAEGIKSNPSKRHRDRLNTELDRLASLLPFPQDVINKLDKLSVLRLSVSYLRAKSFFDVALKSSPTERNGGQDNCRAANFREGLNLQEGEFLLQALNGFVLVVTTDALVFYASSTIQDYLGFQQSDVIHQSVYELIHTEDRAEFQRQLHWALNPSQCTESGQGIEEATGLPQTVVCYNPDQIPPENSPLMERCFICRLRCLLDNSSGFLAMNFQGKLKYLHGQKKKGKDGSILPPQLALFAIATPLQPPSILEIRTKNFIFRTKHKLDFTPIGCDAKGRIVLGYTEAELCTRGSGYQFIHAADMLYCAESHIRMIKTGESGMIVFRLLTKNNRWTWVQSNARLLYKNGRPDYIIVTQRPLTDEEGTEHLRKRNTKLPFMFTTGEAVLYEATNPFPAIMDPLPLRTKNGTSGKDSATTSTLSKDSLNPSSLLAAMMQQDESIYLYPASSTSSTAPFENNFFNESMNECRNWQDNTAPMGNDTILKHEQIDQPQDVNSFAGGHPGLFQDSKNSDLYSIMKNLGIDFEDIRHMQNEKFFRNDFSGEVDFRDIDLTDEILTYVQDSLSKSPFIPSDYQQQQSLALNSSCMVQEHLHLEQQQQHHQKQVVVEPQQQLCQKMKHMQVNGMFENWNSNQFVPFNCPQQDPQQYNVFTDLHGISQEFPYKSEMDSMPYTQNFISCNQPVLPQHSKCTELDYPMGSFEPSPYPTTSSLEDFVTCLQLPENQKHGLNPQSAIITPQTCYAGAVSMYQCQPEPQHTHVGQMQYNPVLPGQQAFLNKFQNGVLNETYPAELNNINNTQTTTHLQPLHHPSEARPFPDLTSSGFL
Numbers stand for hits.

For COc1ccc(N(CCC(=O)Nc2ccccc2F)S(=O)(=O)c2ccc(C)cc2C)cc1 the results were CTSL1 counter inactive, SENP1 FRET inh inactive, GAA850 FXN act inactive and AHR activator inactive.
For CC1CC(C)CN(C(=O)Cn2nnc(-c3ccc(Br)cc3)n2)C1 (stereo unspecified) the results were CTSL1 counter inactive, SENP1 FRET inh inactive, HDAC3 inhib inactive, GAA850 FXN act inactive, M18AAP inhibitor inactive and AHR activator inactive.
O=C(CSCc1nc2ccccc2[nH]1)Nc1ccc2ccccc2c1 was read as CTSL1 counter inactive, SENP1 FRET inh inactive, HDAC3 inhib inactive, GAA850 FXN act inactive, M18AAP inhibitor inactive and AHR activator 60.
CCOC(=O)c1c(-c2ccco2)csc1NC(=O)COC(=O)c1cnccn1 was read as CTSL1 counter 39.8, SENP1 FRET inh inactive, HDAC3 inhib inactive, GAA850 FXN act inactive and AHR activator inactive.
`Cc1nn2c(N)c(-c3ccccc3)cnc2c1-c1ccc(Cl)cc1` gave CTSL1 counter inactive, SENP1 FRET inh inactive, HDAC3 inhib inactive, GAA850 FXN act inactive, M18AAP inhibitor inactive and AHR activator 64.
For C=CCN1CN(S(=O)(=O)c2cccc(Cl)c2)c2nc3ccccc3nc21 the results were CTSL1 counter 16.8, SENP1 FRET inh inactive, HDAC3 inhib inactive, GAA850 FXN act inactive, M18AAP inhibitor inactive and AHR activator inactive.
CN(C)c1ccc2c(c1)OC(N)=C(C#N)C2c1cccc(F)c1 (stereo unspecified) was read as CTSL1 counter inactive, SENP1 FRET inh inactive, HDAC3 inhib inactive, GAA850 FXN act inactive, M18AAP inhibitor 29.8 and AHR activator inactive.
CCOc1cc(N2CCOCC2)c(OCC)cc1NC(=O)COC(=O)[C@@H]1CCCN1S(=O)(=O)c1ccccc1F was read as CTSL1 counter 80, SENP1 FRET inh inactive, HDAC3 inhib inactive, GAA850 FXN act inactive, M18AAP inhibitor inactive and AHR activator inactive.
For CC(C)(C)c1nnc(N/N=C/c2cc(Br)ccc2O)n(N)c1=O the results were CTSL1 counter inactive, SENP1 FRET inh inactive, HDAC3 inhib inactive, GAA850 FXN act inactive, M18AAP inhibitor 43.7 and AHR activator inactive.
For CN(C)Cc1csc(NC(=O)Nc2ccccc2Cc2ccccc2)n1 the results were SENP1 FRET inh inactive and GAA850 FXN act inactive.
`CC(CN1CCCCC1)NC(=O)c1scnc1-c1ccccc1` (stereo unspecified) gave SENP1 FRET inh inactive.
COC(=O)c1c(NC(=O)Nc2ccc(Cl)cc2)sc(C)c1C was read as CTSL1 counter inactive, SENP1 FRET inh inactive, HDAC3 inhib inactive, GAA850 FXN act inactive, M18AAP inhibitor inactive and AHR activator inactive.
CCCCC(=O)N(C)c1c(C)nc2ccc(C(=O)N3CCN(C(=O)c4ccco4)CC3)cn12 was read as SENP1 FRET inh inactive and GAA850 FXN act inactive.
Screening O=C(CC1C(=O)NCCN1Cc1ccc(F)cc1)NCCCn1cccn1 (stereo unspecified) returned CTSL1 counter inactive, SENP1 FRET inh inactive, HDAC3 inhib inactive, GAA850 FXN act inactive, M18AAP inhibitor inactive and AHR activator inactive.
For COc1ccc(/C=N/Nc2cc(N3CCCC3)nc(N3CCCC3)n2)cc1 the results were CTSL1 counter inactive, SENP1 FRET inh inactive, HDAC3 inhib inactive, GAA850 FXN act inactive, M18AAP inhibitor inactive and AHR activator 68.3.
For CC1(Cc2cccc(F)c2)C(=O)Nc2ccc(OC(F)(F)F)cc21 (stereo unspecified) the results were SENP1 FRET inh inactive and GAA850 FXN act inactive.
`COc1cc(NC(=O)[C@@H]2CCCN(S(=O)(=O)c3cccc4cccnc34)C2)cc(OC)c1OC` gave CTSL1 counter inactive, SENP1 FRET inh inactive, HDAC3 inhib inactive, GAA850 FXN act inactive and AHR activator inactive.
CCOC(=O)Cc1csc(NC(=O)CSc2nnc(-c3ccncc3)o2)n1 was read as CTSL1 counter inactive, SENP1 FRET inh inactive, HDAC3 inhib inactive, GAA850 FXN act inactive, M18AAP inhibitor inactive and AHR activator inactive.
CCCOc1cccc(C(=O)Nc2cccc(NC(=O)c3ccco3)c2)c1 was read as CTSL1 counter inactive, SENP1 FRET inh inactive, HDAC3 inhib inactive, GAA850 FXN act inactive, M18AAP inhibitor inactive and AHR activator 48.
COc1cccc(NC(=O)c2ccc(NCCCN3CCC(C)CC3)c([N+](=O)[O-])c2)c1 was read as CTSL1 counter inactive, SENP1 FRET inh inactive, HDAC3 inhib inactive, GAA850 FXN act inactive, M18AAP inhibitor inactive and AHR activator inactive.
N/C(=N\OC(=O)c1ccccc1)C(Cc1ccccc1)C(=O)NOC(=O)c1ccccc1 (stereo unspecified) was read as SENP1 FRET inh inactive and GAA850 FXN act inactive.
Screening O=C(N/N=C/c1cccnc1)c1cccc(NC(=O)c2cccc(Br)c2)c1 returned CTSL1 counter inactive, SENP1 FRET inh inactive, HDAC3 inhib inactive, GAA850 FXN act inactive, M18AAP inhibitor inactive and AHR activator 76.
Cc1ccc(CNC(=O)CN2NS(=O)(=O)c3ccccc3C2=O)cc1 was read as SENP1 FRET inh inactive and GAA850 FXN act inactive.
Screening OCCOCCn1c(CCNc2nc(-c3ccc(Cl)cc3)cs2)nc2cc(Cl)c(Cl)cc21 returned CTSL1 counter inactive, SENP1 FRET inh inactive, HDAC3 inhib inactive, GAA850 FXN act inactive and AHR activator 58.8.
Screening COC(=O)c1[nH]c2cc(C)ccc2c1NC(=O)CN1CCN(C(=O)c2ccco2)CC1 returned CTSL1 counter inactive, SENP1 FRET inh inactive, GAA850 FXN act inactive, M18AAP inhibitor inactive and AHR activator 67.3.
For CCOc1ccccc1C(=O)Nc1ccc2c(c1)C(=O)NC2=O the results were CTSL1 counter inactive, SENP1 FRET inh inactive, HDAC3 inhib inactive, GAA850 FXN act inactive, M18AAP inhibitor inactive and AHR activator 47.3.
`COCCC(=O)N1CCC(Oc2ccc(C(=O)NCc3cccc(C)n3)cc2)CC1` gave CTSL1 counter inactive, SENP1 FRET inh inactive, HDAC3 inhib inactive, GAA850 FXN act inactive, M18AAP inhibitor inactive and AHR activator inactive.
Screening COc1ccccc1C(=O)Nc1ccc2c(c1)C(=O)NC2=O returned CTSL1 counter inactive, SENP1 FRET inh inactive, HDAC3 inhib inactive, GAA850 FXN act inactive, M18AAP inhibitor inactive and AHR activator 57.6.
Screening CN(CC(=O)Nc1ccc(F)cc1)C(=O)c1ccc(OCc2ccccc2)cc1 returned SENP1 FRET inh inactive and GAA850 FXN act inactive.
